Legend:
Assay type in all cases: functional
Mus musculus [1] = assay: Median survival of treated/ control animals (%T/C) was determined by in vivo antitumor activity against the B16 melanoma cell line at a dose of 15 mg/kg administered intraperitoneally on day 5; conditions: route intraperitoneal
How it was run: (§1)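 Murine B16 melanoma implanted intraperitoneally in mice. Drug given intraperitoneally on days 5, 9 and 13 after implantation, with dose expressed as doxorubicin equivalents. Read-out is %T/C, the median survival of treated animals over that of untreated controls.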

Mus musculus [2] = assay: Median survival of treated/ control animals (%T/C) was determined by in vivo antitumor activity against the B16 melanoma cell line at a dose of 60 mg/kg administered intraperitoneally on day 5; conditions: route intraperitoneal; how it was run: as §1
Mus musculus [3] = assay: Median survival of treated/ control animals (%T/C) was determined by in vivo antitumor activity against the B16 melanoma cell line at a dose of 30 mg/kg administered intraperitoneally on day 5; conditions: route intraperitoneal; how it was run: as §1
Mus musculus [4] = assay: Median survival of treated/ control animals (%T/C) was determined by in vivo antitumor activity against the B16 melanoma cell line at a dose of 5 mg/kg administered intraperitoneally on day 5; conditions: route intraperitoneal; how it was run: as §1
Gallus gallus [5] = species: Gallus gallus; assay: Inhibitory activity against the [3H]thymidine incorporation into DNA of Rous Sarcoma virus transformed chicken embryo fibroblasts at 24 hr of treatment; conditions: read-out: ED50 (the source's name)
Gallus gallus [6] = species: Gallus gallus; assay: Inhibitory activity against the [3H]thymidine incorporation into DNA of Rous Sarcoma virus transformed chicken embryo fibroblasts at 5 hr of treatment; conditions: read-out: ED50 (the source's name)
Gallus gallus [7] = species: Gallus gallus; assay: Inhibitory activity against the [3H]thymidine incorporation into DNA of normal chicken embryo fibroblasts at 24 hr of treatment; conditions: read-out: ED50 (the source's name)
Gallus gallus [8] = species: Gallus gallus; assay: Inhibitory activity against the [3H]-thymidine incorporation into DNA of normal chicken embryo fibroblasts at 5 hr of treatment; conditions: read-out: ED50 (the source's name)
Mus musculus [9] = assay: Median survival of treated/ control animals (%T/C) was determined by in vivo antitumor activity against the B16 melanoma cell line at a dose of 75 mg/kg administered intraperitoneally on day 5; conditions: route intraperitoneal; how it was run: as §1
Mus musculus [10] = assay: Median survival of treated/ control animals (%T/C) was determined by in vivo antitumor activity against the B16 melanoma cell line at a dose of 45 mg/kg administered intraperitoneally on day 5; conditions: route intraperitoneal; how it was run: as §1
[11] = Degree of improvement in the selective cytotoxicity of the prodrug (drug 10) to that of the parent drug (drug 1) at 24 hr of treatment; Value is measured as 6.8 times
[12] = Degree of improvement in the selective cytotoxicity of the prodrug (drug 10) to that of the parent drug (drug 1) at 5 hr of treatment; Value is measured as 5.8 times
[13] = Selectivity index between the ED50 value for normal cells to that of transformed chicken embryo fibroblast cells at 24 hr of treatment
[14] = Selectivity index between the ED50 value for normal cells to that of transformed chicken embryo fibroblast cells at 5 hr of treatment
Mus musculus [15] = assay: Median survival of treated/ control animals (%T/C) was determined by in vivo antitumor activity against the B16 melanoma cell line at a dose of 12 mg/kg administered intraperitoneally on day 5; conditions: route intraperitoneal; how it was run: as §1
Mus musculus [16] = assay: Median survival of treated/ control animals (%T/C) was determined by in vivo antitumor activity against the B16 melanoma cell line at a dose of 6 mg/kg administered intraperitoneally on day 5; conditions: route intraperitoneal; how it was run: as §1
Mus musculus [17] = assay: Median survival of treated/ control animals (%T/C) was determined by in vivo antitumor activity against the B16 melanoma cell line at a dose of 9 mg/kg administered intraperitoneally on day 5; conditions: route intraperitoneal; how it was run: as §1
Mus musculus [18] = assay: Median survival of treated/ control animals (%T/C) was determined by in vivo antitumor activity against the B16 melanoma cell line at a dose of 3 mg/kg administered intraperitoneally on day 5; conditions: route intraperitoneal; how it was run: as §1
Mus musculus [19] = assay: Median survival of treated/ control animals (%T/C) was determined by in vivo antitumor activity against the B16 melanoma cell line at a dose of 1 mg/kg administered intraperitoneally on day 5; conditions: route intraperitoneal; how it was run: as §1

Row | Compound | T/C (Mus musculus [1]) [%] | T/C (Mus musculus [2]) [%] | T/C (Mus musculus [3]) [%] | T/C (Mus musculus [4]) [%] | EC50 (Gallus gallus [5]) [µM] | EC50 (Gallus gallus [6]) [µM] | EC50 (Gallus gallus [7]) [µM] | EC50 (Gallus gallus [8]) [µM] | T/C (Mus musculus [9]) [%] | T/C (Mus musculus [10]) [%] | Improvement [11] | Improvement [12] | Selectivity index [13] | Selectivity index [14] | T/C (Mus musculus [15]) [%] | T/C (Mus musculus [16]) [%] | T/C (Mus musculus [17]) [%] | T/C (Mus musculus [18]) [%] | T/C (Mus musculus [19]) [%]
1 | COc1cccc2c1C(=O)c1c(O)c3c(c(O)c1C2=O)C[C@@](O)(C(=O)CO)C[C@@H]3OC1CC(NC(=O)[C@H](CCCCN)NC(=O)[C@H](CC(C)C)NC(=O)[C@@H](NC(=O)OC(C)(C)C)C(C)C)C(O)C(C)O1.Cl (stereo partly specified) | 100 | 100 | 110 | 105 | – | – | – | – | – | – | – | – | – | – | – | – | – | – | –
2 | COc1cccc2c1C(=O)c1c(O)c3c(c(O)c1C2=O)C[C@@](O)(C(=O)CO)C[C@@H]3OC1CC(NC(=O)[C@H](CCCCN)NC(=O)[C@H](CC(C)C)NC(=O)[C@H](N)C(C)C)C(O)C(C)O1 (stereo partly specified) | 103 | 113 | 97 | 105 | 0.8 | 26 | 3 | 54 | 121 | 105 | 6.8 | 5.8 | 3.8 | 2.1 | – | – | – | – | –
3 | COc1cccc2c1C(=O)c1c(O)c3c(c(O)c1C2=O)C[C@@](O)(C(=O)CO)C[C@@H]3O[C@H]1C[C@H](N)[C@H](O)[C@H](C)O1 [DOXORUBICIN] | – | – | – | – | 0.18 | 2.5 | 0.1 | 0.9 | – | – | 6.8 | 5.8 | 0.56 | 0.36 | 68 | 158 | 90 | 137 | 111

Reference: ChEMBL document CHEMBL1122296, “Plasmin-activated prodrugs for cancer chemotherapy. 2. Synthesis and biological activity of peptidyl derivatives of doxorubicin” (1983)
